# Assay results: ChEMBL document CHEMBL4680065, “Pharmacophore-based screening of diamidine small molecule inhibitors for protein arginine methyltransferases” (RSC Med Chem, 2021)
# Assays:
# [1] = biological target: Protein arginine N-methyltransferase 1 (Homo sapiens, UniProt Q99873); assay: Inhibition of recombinant human His-tagged PRMT1 expressed in Escherichia coli BL21 (DE3) using biotin-labeled histone H4-20 as substrate incubated for 8 mins in presence of [3H]-SAM cofactor by scintillation proximity assay
# Sequence of Protein arginine N-methyltransferase 1 (Q99873 whole entry): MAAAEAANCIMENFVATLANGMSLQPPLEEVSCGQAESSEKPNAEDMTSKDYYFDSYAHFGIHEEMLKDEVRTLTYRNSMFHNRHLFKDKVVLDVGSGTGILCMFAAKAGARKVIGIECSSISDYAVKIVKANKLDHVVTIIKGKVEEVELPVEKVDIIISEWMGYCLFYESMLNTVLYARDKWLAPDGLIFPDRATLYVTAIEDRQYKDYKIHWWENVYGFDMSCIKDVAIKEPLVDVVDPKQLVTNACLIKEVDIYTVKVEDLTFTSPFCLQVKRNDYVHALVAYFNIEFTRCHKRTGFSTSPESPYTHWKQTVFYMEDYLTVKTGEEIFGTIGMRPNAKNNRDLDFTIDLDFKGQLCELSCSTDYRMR
# [2] = biological target: Protein arginine N-methyltransferase 6 (Homo sapiens, UniProt Q96LA8); assay: Inhibition of PRMT6 (unknown origin) using biotin-labeled SMD1 as substrate incubated for 30 mins in presence of [3H]-SAM cofactor by scintillation proximity assay
# Sequence of Protein arginine N-methyltransferase 6 (Q96LA8 whole entry): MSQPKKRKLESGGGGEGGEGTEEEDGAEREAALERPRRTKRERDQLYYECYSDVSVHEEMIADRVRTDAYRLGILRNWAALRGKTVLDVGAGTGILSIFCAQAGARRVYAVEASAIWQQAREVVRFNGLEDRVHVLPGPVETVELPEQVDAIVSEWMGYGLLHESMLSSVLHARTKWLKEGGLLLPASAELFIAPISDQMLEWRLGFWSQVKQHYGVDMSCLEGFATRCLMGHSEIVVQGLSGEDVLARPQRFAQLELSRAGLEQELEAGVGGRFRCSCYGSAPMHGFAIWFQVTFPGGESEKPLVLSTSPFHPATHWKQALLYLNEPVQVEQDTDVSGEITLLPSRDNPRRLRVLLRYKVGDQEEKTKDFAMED
# [3] = biological target: T1, Histone-arginine methyltransferase CARM1 (Homo sapiens, UniProt Q86X55); assay: Inhibition of recombinant GST-tagged CARM1 (unknown origin) expressed in Escherichia coli using […] incubated for 120 mins in presence of [3H]-SAM cofactor by radioactive filter plate assay
# T1 sequence (Q86X55 whole entry): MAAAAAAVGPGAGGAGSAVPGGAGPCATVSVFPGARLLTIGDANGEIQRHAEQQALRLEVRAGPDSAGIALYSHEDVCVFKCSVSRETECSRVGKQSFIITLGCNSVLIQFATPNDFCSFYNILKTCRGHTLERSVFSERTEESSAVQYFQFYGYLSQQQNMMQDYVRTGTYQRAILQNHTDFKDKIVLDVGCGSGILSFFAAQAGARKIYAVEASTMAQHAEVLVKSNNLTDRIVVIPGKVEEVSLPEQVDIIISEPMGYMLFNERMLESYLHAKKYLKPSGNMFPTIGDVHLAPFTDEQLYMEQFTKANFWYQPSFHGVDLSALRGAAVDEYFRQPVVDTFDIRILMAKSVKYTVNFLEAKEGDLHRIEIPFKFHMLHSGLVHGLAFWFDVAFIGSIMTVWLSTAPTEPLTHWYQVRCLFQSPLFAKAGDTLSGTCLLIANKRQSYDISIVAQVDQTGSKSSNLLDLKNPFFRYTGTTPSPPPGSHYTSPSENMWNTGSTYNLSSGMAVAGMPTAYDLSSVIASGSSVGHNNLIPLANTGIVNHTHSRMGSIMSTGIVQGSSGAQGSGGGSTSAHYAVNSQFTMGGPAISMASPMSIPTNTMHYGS
# [4] = biological target: T2, Protein arginine N-methyltransferase 7 (Homo sapiens, UniProt Q9NVM4); assay: Inhibition of recombinant GST-tagged PRMT7 (unknown origin) expressed in Escherichia coli using biotin-labeled SMD1 as substrate incubated for 120 mins in presence of [3H]-SAM cofactor by scintillation proximity assay
# T2 sequence (Q9NVM4 whole entry): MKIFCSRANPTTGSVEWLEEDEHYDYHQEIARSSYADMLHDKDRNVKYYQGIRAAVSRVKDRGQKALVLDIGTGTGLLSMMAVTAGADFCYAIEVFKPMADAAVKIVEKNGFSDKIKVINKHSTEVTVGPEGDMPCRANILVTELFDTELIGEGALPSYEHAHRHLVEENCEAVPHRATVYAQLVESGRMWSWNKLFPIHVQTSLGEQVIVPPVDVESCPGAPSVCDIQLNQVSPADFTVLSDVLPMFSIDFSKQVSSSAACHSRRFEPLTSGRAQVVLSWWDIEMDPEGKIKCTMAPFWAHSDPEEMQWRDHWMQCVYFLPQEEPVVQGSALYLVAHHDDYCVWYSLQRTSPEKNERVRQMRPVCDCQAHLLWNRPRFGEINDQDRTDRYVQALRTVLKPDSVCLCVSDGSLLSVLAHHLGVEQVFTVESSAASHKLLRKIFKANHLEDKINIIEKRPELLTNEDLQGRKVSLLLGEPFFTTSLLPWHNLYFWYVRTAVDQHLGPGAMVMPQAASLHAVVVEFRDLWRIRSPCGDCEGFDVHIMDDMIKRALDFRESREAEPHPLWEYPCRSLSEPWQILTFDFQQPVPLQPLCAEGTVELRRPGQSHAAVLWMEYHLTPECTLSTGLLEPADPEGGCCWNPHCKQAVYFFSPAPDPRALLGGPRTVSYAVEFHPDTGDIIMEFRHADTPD
# Method in brief: (§1)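 The inhibitor was serially diluted and added to the enzyme, [3H]-SAM and substrate mixture, and methylated substrate was quantified by scintillation proximity assay. Reactions were held at initial rate, with yield under 10% and substrate near Km. PRMT3, PRMT8 and G9a were His-tagged human proteins, and PRMT7 was GST-tagged, all expressed in E. coli and affinity-purified.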
# [5] = biological target: T3, Histone-lysine N-methyltransferase EHMT2 (Homo sapiens, UniProt Q96KQ7); assay: Inhibition of recombinant His-tagged human G9a expressed in Escherichia coli BL21 (DE3) using biotin-labeled histone H3-20 peptide as substrate incubated for 30 mins in presence of [3H]-SAM cofactor by scintillation proximity assay; method in brief: as §1
# T3 sequence (Q96KQ7 whole entry): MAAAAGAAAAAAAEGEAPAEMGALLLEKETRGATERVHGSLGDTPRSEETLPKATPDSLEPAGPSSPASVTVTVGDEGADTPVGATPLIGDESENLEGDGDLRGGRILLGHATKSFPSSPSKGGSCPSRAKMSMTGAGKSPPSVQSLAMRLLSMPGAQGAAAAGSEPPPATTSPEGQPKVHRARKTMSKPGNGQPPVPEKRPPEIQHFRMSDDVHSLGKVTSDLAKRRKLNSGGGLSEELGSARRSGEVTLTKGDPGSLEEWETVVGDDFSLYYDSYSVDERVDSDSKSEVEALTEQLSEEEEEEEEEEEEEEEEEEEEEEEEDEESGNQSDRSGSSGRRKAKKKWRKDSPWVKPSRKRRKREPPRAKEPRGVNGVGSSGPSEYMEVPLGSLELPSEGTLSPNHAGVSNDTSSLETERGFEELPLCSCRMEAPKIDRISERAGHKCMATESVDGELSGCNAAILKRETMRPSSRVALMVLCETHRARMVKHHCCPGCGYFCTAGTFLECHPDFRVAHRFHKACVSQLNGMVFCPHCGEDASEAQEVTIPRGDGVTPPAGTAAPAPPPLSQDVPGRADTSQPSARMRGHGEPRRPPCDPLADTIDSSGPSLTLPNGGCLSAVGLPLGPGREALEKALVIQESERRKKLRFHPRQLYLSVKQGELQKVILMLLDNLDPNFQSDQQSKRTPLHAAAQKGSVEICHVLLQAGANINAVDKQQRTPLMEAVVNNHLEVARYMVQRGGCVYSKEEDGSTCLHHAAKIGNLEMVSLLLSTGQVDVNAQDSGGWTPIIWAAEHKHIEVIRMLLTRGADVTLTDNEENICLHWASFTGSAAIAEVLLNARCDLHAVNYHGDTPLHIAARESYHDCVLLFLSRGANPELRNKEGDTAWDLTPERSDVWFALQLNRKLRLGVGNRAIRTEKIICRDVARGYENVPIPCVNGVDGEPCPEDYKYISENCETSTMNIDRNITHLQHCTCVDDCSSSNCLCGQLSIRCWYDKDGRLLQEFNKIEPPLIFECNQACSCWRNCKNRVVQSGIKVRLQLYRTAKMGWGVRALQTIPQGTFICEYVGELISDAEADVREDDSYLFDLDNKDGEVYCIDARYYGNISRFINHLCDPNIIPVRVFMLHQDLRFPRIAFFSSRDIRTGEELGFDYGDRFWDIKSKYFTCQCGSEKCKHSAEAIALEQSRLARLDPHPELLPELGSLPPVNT
# [6] = biological target: Protein arginine N-methyltransferase 3 (Homo sapiens, UniProt O60678); assay: Inhibition of recombinant human His-tagged PRMT3 expressed in Escherichia coli BL21 (DE3) using biotin-labeled SMD1 as substrate incubated for 10 mins in presence of [3H]-SAM cofactor by scintillation proximity assay; method in brief: as §1
# Sequence of Protein arginine N-methyltransferase 3 (O60678 whole entry): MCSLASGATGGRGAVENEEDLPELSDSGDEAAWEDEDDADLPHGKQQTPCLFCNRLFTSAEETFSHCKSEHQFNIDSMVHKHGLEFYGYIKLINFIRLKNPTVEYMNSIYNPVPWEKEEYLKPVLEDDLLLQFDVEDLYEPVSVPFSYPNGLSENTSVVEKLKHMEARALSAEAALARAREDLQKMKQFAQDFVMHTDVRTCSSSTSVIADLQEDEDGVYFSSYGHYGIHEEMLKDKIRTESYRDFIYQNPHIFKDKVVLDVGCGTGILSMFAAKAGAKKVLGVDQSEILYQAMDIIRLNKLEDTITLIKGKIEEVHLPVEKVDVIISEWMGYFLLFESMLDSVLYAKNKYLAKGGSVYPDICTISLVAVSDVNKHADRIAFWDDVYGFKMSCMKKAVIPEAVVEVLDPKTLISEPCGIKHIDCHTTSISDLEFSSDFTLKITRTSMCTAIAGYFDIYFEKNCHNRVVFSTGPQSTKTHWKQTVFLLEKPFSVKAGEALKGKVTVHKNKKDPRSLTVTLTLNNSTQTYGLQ
# [7] = biological target: Protein arginine N-methyltransferase 8 (Homo sapiens, UniProt Q9NR22); assay: Inhibition of recombinant His-tagged human PRMT8 expressed in Escherichia coli BL21 (DE3) using biotin-labeled histone H4-20 peptide as substrate incubated for 8 mins in presence of [3H]-SAM cofactor by scintillation proximity assay; method in brief: as §1
# Sequence of Protein arginine N-methyltransferase 8 (Q9NR22 whole entry): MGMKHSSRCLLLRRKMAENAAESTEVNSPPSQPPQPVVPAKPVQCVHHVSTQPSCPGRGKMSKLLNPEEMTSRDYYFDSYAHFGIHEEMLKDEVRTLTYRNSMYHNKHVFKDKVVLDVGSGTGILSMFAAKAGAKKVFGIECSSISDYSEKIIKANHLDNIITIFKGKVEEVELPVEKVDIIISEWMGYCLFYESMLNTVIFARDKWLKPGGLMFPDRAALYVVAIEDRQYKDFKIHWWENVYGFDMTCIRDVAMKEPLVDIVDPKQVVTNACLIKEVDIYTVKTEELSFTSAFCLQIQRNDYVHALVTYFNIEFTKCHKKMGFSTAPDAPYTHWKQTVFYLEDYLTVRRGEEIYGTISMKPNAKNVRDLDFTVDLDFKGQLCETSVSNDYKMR
# PRMT5/MEP50 complex = PRMT5/MEP50 complex (Homo sapiens, UniProt O14744); assay: Inhibition of PRMT5/MEP50 (unknown origin) using biotin-labeled histone H4-20 peptide as substrate incubated for 8 mins in presence of [3H]-SAM cofactor by scintillation proximity assay; format: protein-complex assay
# Sequence of PRMT5/MEP50 complex (O14744 whole entry): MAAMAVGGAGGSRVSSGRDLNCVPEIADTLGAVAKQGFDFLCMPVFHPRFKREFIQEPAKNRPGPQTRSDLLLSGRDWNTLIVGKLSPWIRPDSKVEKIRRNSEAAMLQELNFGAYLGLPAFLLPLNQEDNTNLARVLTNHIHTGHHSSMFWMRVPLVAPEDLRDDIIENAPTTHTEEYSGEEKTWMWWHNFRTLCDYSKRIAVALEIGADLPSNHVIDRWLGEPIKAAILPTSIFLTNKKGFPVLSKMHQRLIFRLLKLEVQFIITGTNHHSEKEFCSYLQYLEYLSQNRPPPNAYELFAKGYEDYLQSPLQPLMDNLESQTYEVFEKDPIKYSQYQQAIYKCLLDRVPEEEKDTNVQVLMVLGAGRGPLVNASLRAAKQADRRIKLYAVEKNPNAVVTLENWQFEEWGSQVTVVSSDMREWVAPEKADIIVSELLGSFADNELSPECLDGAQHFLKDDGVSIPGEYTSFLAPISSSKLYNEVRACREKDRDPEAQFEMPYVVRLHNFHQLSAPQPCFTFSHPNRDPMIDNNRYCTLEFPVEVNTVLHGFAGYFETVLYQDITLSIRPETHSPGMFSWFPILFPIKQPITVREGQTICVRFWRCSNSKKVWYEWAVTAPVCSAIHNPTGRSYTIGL
# Sequence of PRMT5/MEP50 complex (Q9BQA1 whole entry, further chain): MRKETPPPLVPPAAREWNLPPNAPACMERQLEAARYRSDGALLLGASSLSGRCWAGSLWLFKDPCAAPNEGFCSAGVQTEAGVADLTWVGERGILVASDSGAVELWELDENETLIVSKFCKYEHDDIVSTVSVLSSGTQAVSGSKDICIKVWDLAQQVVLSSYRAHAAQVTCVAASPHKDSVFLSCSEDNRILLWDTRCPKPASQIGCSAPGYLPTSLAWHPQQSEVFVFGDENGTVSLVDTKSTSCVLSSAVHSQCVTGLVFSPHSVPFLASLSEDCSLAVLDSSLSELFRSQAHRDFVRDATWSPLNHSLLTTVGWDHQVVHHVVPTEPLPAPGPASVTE
# Method in brief: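 Part of a methyltransferase selectivity panel. Test compound was serially diluted into a mixture of enzyme, [3H]-SAM cofactor and substrate. Methylated substrate was quantified by scintillation proximity assay. Reactions were held at initial-rate conditions with substrate turnover under 10%, and substrate concentrations were near Km.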
smiles,measurement,setting,value
N=C(N)c1ccc(NC(=O)c2cc3cc(C(=N)N)ccc3o2)cc1,IC50,[1],> 100 µM
N=C(N)c1ccc(/C=C/c2cc3cc(C(=N)N)ccc3o2)cc1,IC50,[1],10 µM
N=C(N)c1ccc(-c2ccc(-c3ccc(C(=N)N)cc3)o2)cc1 [FURAMIDINE],IC50,[1],8.9 µM
O=C(Nc1ccc(C2=NCCN2)cc1)c1cc2ccc(C3=NCCN3)cc2o1,IC50,[1],> 100 µM
N=C(N)c1ccc(NC(=O)c2cc3ccc(C(=N)N)cc3o2)cc1,IC50,[1],> 100 µM
c1cc2cc(-c3ccc4oc(C5=NCCN5)cc4c3)[nH]c2cc1C1=NCCN1,IC50,[2],12.9 µM
same,IC50,[3],155 µM
same,IC50,[4],248 µM
same,IC50,[5],39.7 µM
same,IC50,[6],19 µM
same,IC50,[7],60.1 µM
same,IC50,PRMT5/MEP50 complex,> 500 µM
N=C(N)c1ccc2[nH]c(/C=C/c3cc4cc(C(=N)N)ccc4o3)cc2c1,IC50,[1],7.7 µM
C(=C\c1cc2ccc(C3=NCCN3)cc2[nH]1)/c1cc2ccc(C3=NCCN3)cc2[nH]1,IC50,[1],6.2 µM
N=C(N)c1ccc2cc(CCc3cc4ccc(C(=N)N)cc4o3)[nH]c2c1,IC50,[1],> 10 µM
O=C(Nc1ccc(C2=NCCN2)cc1)c1cc2cc(C3=NCCN3)ccc2o1,IC50,[1],> 100 µM
CNC(=N)N/N=C(/C)c1ccc2oc3ccc(/C(C)=N/NC(=N)NC)cc3c2c1,IC50,[2],6.01 µM
same,IC50,[3],15.5 µM
same,IC50,[4],23.3 µM
same,IC50,[5],4.7 µM
same,IC50,[6],8.2 µM
same,IC50,[7],17.6 µM
same,IC50,PRMT5/MEP50 complex,18.9 µM
same,IC50,[1],6.9 µM
Nc1nc(N)c2nc3c(ccc4ccccc43)nc2n1,IC50,[2],62.9 µM
same,IC50,[3],9.1 µM
same,IC50,[4],126 µM
same,IC50,[5],81.5 µM
same,IC50,[6],55.7 µM
same,IC50,[7],167 µM
same,IC50,PRMT5/MEP50 complex,62.1 µM
C(=C\c1cc2ccc(C3=NCCN3)cc2[nH]1)/c1ccc(Oc2ccc(C3=NCCN3)cc2)cc1,IC50,[1],16.3 µM
C1=C(/C=C/c2ccc3cc(C4=NCCN4)[nH]c3c2)Cc2cc(C3=NCCN3)ccc21,IC50,[1],5 µM
C(=C/c1cc2ccc(C3=NCCN3)cc2o1)/c1cc2ccc(C3=NCCN3)cc2[nH]1,IC50,[1],7.6 µM
N=C(N)c1ccc2sc(/C=C/c3cc4ccc(C(=N)N)cc4o3)cc2c1,IC50,[1],16.5 µM
N=C(N)c1ccc2[nH]c(/C=C/c3cc4ccc(C(=N)N)cc4o3)cc2c1,IC50,[1],7.5 µM
CNCC(=O)NC1=CC2C(=O)c3ccc(NC(=O)CNC)cc3C(=O)C2C=C1 (stereo not given),IC50,[2],84.5 µM
same,IC50,[3],12.4 µM
same,IC50,[4],288 µM
same,IC50,[5],> 1000 µM
same,IC50,[6],11.6 µM
same,IC50,[7],43.7 µM
same,IC50,PRMT5/MEP50 complex,> 500 µM
N=C(N)c1ccc2cc(/C=C/c3cc4ccc(C(=N)N)cc4o3)[nH]c2c1,IC50,[1],2.4 µM
C(=C/c1cc2ccc(C3=NCCN3)cc2o1)/c1cc2cc(C3=NCCN3)ccc2[nH]1,IC50,[1],7.9 µM
